Published values from different studies.
Lines come from different studies, so protocols differ.
TYK2 JH2: Non-receptor tyrosine-protein kinase TYK2, JH2 (TYK2, Homo sapiens, UniProt P29597)
TYK2: Non-receptor tyrosine-protein kinase TYK2 (TYK2, Homo sapiens, UniProt P29597)

Structure (SMILES) | target | observed | mode | method | tested at | measurement | value
Cn1cncc1[C@@](O)(COc1ccc(C#N)cc1-c1ccc(OC(F)(F)F)cc1)c1ccc(C#N)cc1 | TYK2 JH2 | cell-free assay |  | competition with immobilised ligand | 1 µM | remaining binding | 100%
Cn1cc(-c2cc(F)cc(N3CCn4c(cc5c4CCCC5)C3=O)c2CO)cc(Nc2ccc(N3CCN(C4COC4)CC3)cn2)c1=O | TYK2 | enzyme activity | inhibitor |  | 0.1 µM | inhibition | 1%
O=c1[nH]c2ccccc2n1C1CCN(Cc2ccc(-c3[nH]c4cc5ncnc5cc4nc3-c3ccccc3)cc2)CC1 | TYK2 | cell-free assay |  |  | 0.5 µM | remaining signal | 101%
Cc1nn(C)cc1-c1nc2c(N3CCN(Cc4ccc(Cl)cc4)CC3)c(Cl)cnc2[nH]1 | TYK2 JH2 | binding |  | competition with immobilised ligand | 1 µM | remaining binding | 100%
COc1ncccc1-c1cnn2ccc(N3CCN(C(=O)OC(C)C)CC3)nc12 | TYK2 | binding |  | competition with immobilised ligand | 1 µM | remaining binding | 76%
Nc1ncc(-c2nc(N3CCOCC3)nc(N3CCOCC3)n2)c(C(F)F)n1 | TYK2 JH2 | binding |  | competition with immobilised ligand | 10 µM | remaining binding | 15%
N#CC1(c2ccccn2)CCN(Cc2cc(C(=O)O)c(=O)n3ccccc23)CC1 | TYK2 JH2 | cell-free assay |  | competition with immobilised ligand | 1 µM | remaining binding | 93%
CC(C)(C)c1cc(C=C(C#N)C#N)cc(Br)c1O | TYK2 | enzyme activity | inhibitor |  | 0.5 µM | remaining activity | 61.3%
Cn1cc(-c2cccc(N3CCc4c(sc5c4CC(C)(C)C5)C3=O)c2CO)cc(Nc2ccncn2)c1=O | TYK2 | enzyme activity | inhibitor |  | 1 µM | inhibition | 3%
